Data taken from ChEMBL document CHEMBL4138223, “Structure-activity relationships for inhibitors of Pseudomonas aeruginosa exoenzyme S ADP-ribosyltransferase activity” (Eur J Med Chem, 2018).

What follows are molecules tested against T1, Exoenzyme S (Pseudomonas aeruginosa, UniProt Q93SQ1) (assay: Inhibition of recombinant Pseudomonas aeruginosa PAK His6-tagged ExoS ADPRT domain expressed in Escherichia coli using human GST-fused vH-Ras as substrate measured over 30 mins in presence of 14.3.3beta and epsilonNAD+ by fluorescence assay). Settings: read-out: IC50.
T1 sequence (Q93SQ1 whole entry): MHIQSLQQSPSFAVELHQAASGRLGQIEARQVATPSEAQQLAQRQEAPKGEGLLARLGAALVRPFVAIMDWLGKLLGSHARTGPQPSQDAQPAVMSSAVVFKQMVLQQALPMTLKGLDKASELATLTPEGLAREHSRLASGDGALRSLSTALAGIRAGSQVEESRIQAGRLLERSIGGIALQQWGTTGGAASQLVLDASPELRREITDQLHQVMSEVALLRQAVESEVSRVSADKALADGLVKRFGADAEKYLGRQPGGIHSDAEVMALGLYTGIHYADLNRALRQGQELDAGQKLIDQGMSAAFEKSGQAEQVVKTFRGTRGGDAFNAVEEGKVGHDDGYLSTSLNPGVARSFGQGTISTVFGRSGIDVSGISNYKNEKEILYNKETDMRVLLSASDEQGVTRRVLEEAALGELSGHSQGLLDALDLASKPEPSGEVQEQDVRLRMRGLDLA
How it was run: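 Recombinant ExoS ADPRT domain with 14-3-3 cofactor, Ras substrate and εNAD+. Read transfer of fluorescent εADP-ribose to Ras. Compounds tested at 8–10 concentrations in triplicate in three independent runs. IC50 by dose-response curve fitting.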

Question: With `O=C(O)CCc1nc2sc3c(c2c(=O)[nH]1)CCCC3` as the molecule, how does the IC50 read?
Answer: 55 µM

Question: Which IC50 does the source give for `O=C(O)/C=C\c1nc2sc3c(c2c(=O)[nH]1)CCC3` here?
Answer: 15 µM

Question: How did the IC50 turn out when `O=C(O)CCC(=O)Nc1sc2c(c1C(=O)O)CCOC2` was run?
Answer: > 200 µM

Question: How did the IC50 turn out when `O=C(O)CCc1ncc(C2=CCCC2)c(=O)[nH]1` was run?
Answer: 200 µM

Question: For `O=C(O)[C@H]1C[C@@H]1c1nc2sc3c(c2c(=O)[nH]1)CCC3` (racemic), which IC50 is on record?
Answer: 10 µM

Question: With `O=c1[nH]c([C@@H]2C[C@H]2c2nn[nH]n2)nc2sc3c(c12)CCC3` (relative stereo) as the molecule, how does the IC50 read?
Answer: 233 µM

Question: With `COC(=O)CCc1nc2sc3c(c2c(=O)[nH]1)CCC3` as the molecule, how does the IC50 read?
Answer: 116 µM

Question: Which IC50 does the source give for `Nc1nc(CCC(=O)O)nc2sc3c(c12)CCC3` here?
Answer: > 200 µM

Question: With `O=C(O)[C@H]1CCC[C@H]1c1nc2sc3c(c2c(=O)[nH]1)CCC3` as the molecule, how does the IC50 read?
Answer: 65 µM

Question: How did the IC50 turn out when `O=C1NC(C2CC2C(=O)O)Nc2sc3c(c21)CCC3` (racemic) was run?
Answer: 138 µM

Question: How did the IC50 turn out when `O=C(O)c1ccc(-c2nc3ccccc3c(=O)[nH]2)o1` was run?
Answer: 32 µM

Question: Which IC50 does the source give for `O=C(O)COCc1nc2sc3c(c2c(=O)[nH]1)CCC3` here?
Answer: 72 µM

Question: `O=C(O)CCCCc1nc2sc3c(c2c(=O)[nH]1)CCC3` was tested. Which IC50 did it give?
Answer: 53 µM

Question: For `O=C(O)[C@H](O)Cc1nc2sc3c(c2c(=O)[nH]1)CCC3`, which IC50 is on record?
Answer: 191 µM

Question: Which IC50 does the source give for `O=C(O)CCC(=O)Nc1sc2c(c1C(=O)O)CCCC2` here?
Answer: > 200 µM

Question: `O=C(O)CCCc1nc2cccc(F)c2c(=O)[nH]1` was tested. Which IC50 did it give?
Answer: 25 µM

Question: For `O=C(O)CCc1nc2cc3c(cc2c(=O)[nH]1)CCC3`, which IC50 is on record?
Answer: 98 µM

Question: With `CS(=O)(=O)NC(=O)CCc1nc2sc3c(c2c(=O)[nH]1)CCCC3` as the molecule, how does the IC50 read?
Answer: 100 µM

Question: With `O=C(O)C1CC1c1nc2sc3c(c2c(=O)[nH]1)CCC3` (stereo in doubt; form 1) as the molecule, how does the IC50 read?
Answer: 6.9 µM

Question: `O=C(O)c1ccccc1-c1nc2sc3c(c2c(=O)[nH]1)CCC3` was tested. Which IC50 did it give?
Answer: 97 µM

Question: `O=C(O)C1CC1c1nc2sc3c(c2c(=O)[nH]1)CCC3` (stereo in doubt; form 2) was tested. Which IC50 did it give?
Answer: 39 µM

Question: With `O=C(O)CCc1nc2sc3c(c2c(=O)[nH]1)CCC3` as the molecule, how does the IC50 read?
Answer: 19 to 20 µM

Question: `O=C(O)c1ccc(-c2nc3ccccc3c(=O)[nH]2)cc1` was tested. Which IC50 did it give?
Answer: 30 µM

Question: How did the IC50 turn out when `O=C(O)CCCc1nc2ccccc2c(=O)[nH]1` was run?
Answer: 25 to 30 µM

Question: How did the IC50 turn out when `O=C(O)[C@H]1C[C@H]1c1nc2sc3c(c2c(=O)[nH]1)CCC3` (racemic) was run?
Answer: 190 µM

Question: With `O=c1[nH]c(CCCO)nc2sc3c(c12)CCC3` as the molecule, how does the IC50 read?
Answer: 52 µM

Question: `O=C(O)CCCc1nc2cc(F)c(F)cc2c(=O)[nH]1` was tested. Which IC50 did it give?
Answer: 15 µM

Question: With `O=C(O)[C@@H](O)Cc1nc2sc3c(c2c(=O)[nH]1)CCC3` as the molecule, how does the IC50 read?
Answer: 55 µM

Question: With `O=C(O)/C=C/c1nc2sc3c(c2c(=O)[nH]1)CCC3` as the molecule, how does the IC50 read?
Answer: 70 µM

Question: With `O=C(O)CCc1nc2ccc3c(c2c(=O)[nH]1)CCC3` as the molecule, how does the IC50 read?
Answer: 54 µM

Question: How did the IC50 turn out when `O=C(O)CCc1nc2scc(-c3ccccc3)c2c(=O)[nH]1` was run?
Answer: 56 µM

Same assay, conditions: read-out: pIC50 (converted)

Question: How did the IC50 turn out when `O=C(O)[C@H]1C[C@@H]1c1nc2sc3c(c2c(=O)[nH]1)CCC3` (racemic) was run?
Answer: 11.2 µM

Question: `O=C(O)CCc1nc2sc3c(c2c(=O)[nH]1)CCC3` was tested. Which IC50 did it give?
Answer: 27.5 µM

Each molecule was assayed against T2, Exoenzyme S (Pseudomonas aeruginosa) (UniProt Q93SQ1) (assay: Inhibition of recombinant Pseudomonas aeruginosa PAK His6-tagged ExoS ADPRT domain expressed in Escherichia coli at 100 uM using human GST-fused vH-Ras as substrate measured over 30 mins in presence of 14.3.3beta and epsilonNAD+ by fluorescence assay relative to control). Settings: not given.
T2 sequence (whole entry): T1 sequence (Q93SQ1 whole entry)

Question: `COC(=O)CCc1nc(OC)c2c3c(sc2n1)CCC3` was tested. Which inhibition did it give?
Answer: 25%

Question: With `O=C(O)CCc1nc2sc3c(c2c(=O)[nH]1)CCOC3` as the molecule, how does the inhibition read?
Answer: < 60%

Question: For `O=C(O)CCCc1nc2cc3c(cc2c(=O)[nH]1)CCCC3`, which inhibition is on record?
Answer: 22%

Question: For `O=C(O)CCCc1nc2ccc([N+](=O)[O-])cc2c(=O)[nH]1`, which inhibition is on record?
Answer: 30%

Question: With `O=C(O)c1ccccc1Cc1nc2sc3c(c2c(=O)[nH]1)CCC3` as the molecule, how does the inhibition read?
Answer: 50%

Question: `O=C(O)CCc1nc2sc3c(c2c(=O)[nH]1)CCCCC3` was tested. Which inhibition did it give?
Answer: < 50%

Question: With `O=C(O)CCCCc1nc2ccccc2c(=O)[nH]1` as the molecule, how does the inhibition read?
Answer: 69%

Question: How did the inhibition turn out when `O=C(O)CCCc1nc2ccc3c(c2c(=O)[nH]1)CCC3` was run?
Answer: 60%

Question: For `O=C(O)/C=C/c1nc2ccccc2c(=O)[nH]1`, which inhibition is on record?
Answer: < 50%

Question: With `COc1ccc2c(=O)[nH]c(CCCC(=O)O)nc2c1` as the molecule, how does the inhibition read?
Answer: 20%

Question: `COC(=O)CCc1nc(N)c2c3c(sc2n1)CCC3` was tested. Which inhibition did it give?
Answer: 12%

Question: How did the inhibition turn out when `O=C(O)CCCc1nc2ccc3c(c2c(=O)[nH]1)CCCC3` was run?
Answer: 30%

Question: `O=C(O)CCc1nc2cc3c(cc2c(=O)[nH]1)CCCC3` was tested. Which inhibition did it give?
Answer: 27%

Question: With `O=C(O)CCc1nc2ccc3c(c2c(=O)[nH]1)CCCC3` as the molecule, how does the inhibition read?
Answer: 45%

Question: `O=C(O)CCCc1nc2cc3c(cc2c(=O)[nH]1)CCC3` was tested. Which inhibition did it give?
Answer: 50%

Each molecule was assayed against T1, Exoenzyme S (assay: Inhibition of Pseudomonas aeruginosa PAK secreted full length ExoS using human GST-fused vH-Ras as substrate preincubated for 10 mins followed by epsilonNAD+ addition measured at 30 mins in presence of 14.3.3beta and epsilonNAD+ by real-time fluorescent assay). Settings: read-out: IC50.
How it was run: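 Induce ExoS secretion by growing P. aeruginosa PAK overnight at 37 °C in shaken LB. Dilute to OD600 0.001 in LB with 5 mM EGTA and 20 mM MgCl2, then shake 4 h at 37 °C. Add the culture to 500 nM 14-3-3b, vH-Ras and compound in triplicate (13 concentrations, 1% DMSO). Start with εNAD+. Use PAKΔexoS as negative control. Read fluorescence kinetically at 302/410; IC50 from linear-phase velocity (% control), two independent runs.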

Question: Which IC50 does the source give for `O=C(O)/C=C\c1nc2sc3c(c2c(=O)[nH]1)CCC3` here?
Answer: 3.51 µM

Question: `O=C(O)[C@H]1C[C@@H]1c1nc2sc3c(c2c(=O)[nH]1)CCC3` (racemic) was tested. Which IC50 did it give?
Answer: 2.36 µM

Question: How did the IC50 turn out when `O=C(O)CCCc1nc2cccc(F)c2c(=O)[nH]1` was run?
Answer: 7.67 µM

Question: How did the IC50 turn out when `O=C(O)C1CC1c1nc2sc3c(c2c(=O)[nH]1)CCC3` (stereo in doubt; form 1) was run?
Answer: 1.32 µM

Question: How did the IC50 turn out when `O=C(O)C1CC1c1nc2sc3c(c2c(=O)[nH]1)CCC3` (stereo in doubt; form 2) was run?
Answer: 8.31 µM

Question: How did the IC50 turn out when `O=C(O)CCc1nc2sc3c(c2c(=O)[nH]1)CCC3` was run?
Answer: 6.93 µM

Same assay, conditions: read-out: pIC50 (converted)

Question: With `O=C(O)[C@H]1C[C@@H]1c1nc2sc3c(c2c(=O)[nH]1)CCC3` (racemic) as the molecule, how does the IC50 read?
Answer: 2.4 µM
